This note sets out measurements from ChEMBL document CHEMBL3352815, “Indolinone based LRRK2 kinase inhibitors with a key hydrogen bond” (Bioorg Med Chem Lett, 2014).

For series [1], the target named is T1, Leucine-rich repeat serine/threonine-protein kinase 2 (Homo sapiens, UniProt Q5S007). Briefly: Inhibition of recombinant LRRK2 (unknown origin) using gamma-32P-ATP assessed as LRRKtide substrate phosphorylation level at 1 uM by autoradiography. Set-up: scale not given: the % may be the effect or the level left. In a few lines: (§1)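 In vitro LRRK2 kinase activity assay with a peptide substrate. Compound was tested at two concentrations, 10 and 1. Read-out is residual LRRK2 kinase activity, given as percent relative to control.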

Series [2] deals with T1, Leucine-rich repeat serine/threonine-protein kinase 2. Briefly: Inhibition of recombinant LRRK2 (unknown origin) using gamma-32P-ATP assessed as LRRKtide substrate phosphorylation level at 10 uM by autoradiography. More on the design: scale not given: the % may be the effect or the level left. In a few lines: as §1
The target is the same in series [3]. Briefly: Inhibition of recombinant LRRK2 (unknown origin) using gamma-32P-ATP assessed as LRRKtide substrate phosphorylation level by autoradiography.
The species entered for series [4] is Danio rerio. Briefly: Toxicity in zebrafish embryo assessed as crooked tails at 5 to 10 uM after 24 hrs. It is filed as organism-based. Conditions: in vivo.
The nature of series [5]: Toxicity in zebrafish embryo assessed as lethality at 20 to 30 uM after 24 hrs. It is filed as organism-based, Danio rerio. Conditions: in vivo, read-out: Activity. In a few lines: (§2)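 Zebrafish embryos kept in E3 medium at 28 °C; compound added at 24 hpf, with 1% DMSO embryos as control. Concentrations from 1 to 100 µM. Lethality recorded over time through 120 hpf, with phenotype also compared at 96 hpf.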

Series [6] has as its target Glycogen synthase kinase-3 beta (Homo sapiens) (UniProt P49841). Briefly: Inhibition of human recombinant GSK3beta using CFFKNIVTPRTPPPSQGK-amide substrate after 90 mins incubation by LANCE method. On the technique in general: In TR-FRET formats the signal depends on donor and acceptor labels being close together.
Series [7] deals with Rho-associated protein kinase 1 (Homo sapiens) (UniProt Q13464). Briefly: Inhibition of human recombinant ROCK1 using Ulight-RRRSLLE substrate assessed as remaining enzyme activity at 1 uM after 30 mins relative to control.
Series [8] concerns the target Serine/threonine-protein kinase TAO2 (Homo sapiens) (UniProt Q9UL54). In words: Inhibition of human recombinant TAOK2 (TAO1) using Ulight-FLGFTYVAP substrate assessed as remaining enzyme activity at 1 uM after 60 mins relative to control.
For series [9], the target named is High affinity nerve growth factor receptor (Homo sapiens) (UniProt P04629). Briefly: Inhibition of human recombinant TRKA expressed insect cells using Ulight-Poly GAT[EAY(1:1:1)]n substrate assessed as remaining enzyme activity at 1 uM after 10 mins relative to control.
The target in series [10] is MAP kinase-interacting serine/threonine-protein kinase 2 (Homo sapiens) (UniProt Q9HBH9). In words: Inhibition of human recombinant MNK2 expressed Sf21 cells using CREBtide (CKRREILSRRPSYRK) substrate assessed as remaining enzyme activity at 1 uM after 90 mins relative to control.
Series [11] addresses 3-phosphoinositide-dependent protein kinase 1 (Homo sapiens) (UniProt O15530). In words: Inhibition of human recombinant PDK1 expressed insect cells using Ulight-FLGFTYVAP substrate assessed as remaining enzyme activity at 1 uM after 90 mins relative to control.
Series [12] has as its target Serine/threonine-protein kinase Chk2 (Homo sapiens) (UniProt O96017). Briefly: Inhibition of human recombinant CHK2 expressed insect cells using CREBtide (CKRREILSRRPSYRK) substrate assessed as remaining enzyme activity at 1 uM after 15 mins relative to control.
The target in series [13] is Interleukin-1 receptor-associated kinase 4 (Homo sapiens) (UniProt Q9NWZ3). Briefly: Inhibition of human recombinant IRAK4 expressed insect cells using Ulight-FLGFTYVAP substrate assessed as remaining enzyme activity at 1 uM after 90 mins relative to control.
Series [14] concerns the target Serine/threonine-protein kinase PLK1 (Homo sapiens) (UniProt P53350). Briefly: Inhibition of human recombinant PLK1 using Ulight-FLGFTYVAP substrate assessed as remaining enzyme activity at 1 uM after 60 mins relative to control.
Series [15] concerns the target Serine/threonine-protein kinase Sgk1 (Homo sapiens) (UniProt O00141). In words: Inhibition of human recombinant SGK1 using Ulight-RRRSLLE substrate assessed as remaining enzyme activity at 1 uM after 30 mins relative to control.
The target of series [16] is Serine/threonine-protein kinase Nek2 (Homo sapiens) (UniProt P51955). In words: Inhibition of human recombinant NEK2 expressed insect cells using Ulight-FLGFTYVAP substrate assessed as remaining enzyme activity at 1 uM after 60 mins relative to control.
Series [17] concerns the target Serine/threonine-protein kinase 26 (Homo sapiens) (UniProt Q9P289). Briefly: Inhibition of human recombinant MST4 kinase using Ulight TM- PKC substrate assessed as remaining enzyme activity at 1 uM after 30 mins relative to control.
In series [18] the target is Serine/threonine-protein kinase Chk1 (Homo sapiens) (UniProt O14757). Briefly: Inhibition of human recombinant CHK1 expressed insect cells using CREBtide (CKRREILSRRPSYRK) substrate assessed as remaining enzyme activity at 1 uM after 30 mins relative to control.
For series [19], the target named is Tyrosine-protein kinase ABL1 (Homo sapiens) (UniProt P00519). Briefly: Inhibition of human recombinant Abl kinase expressed insect cells using Ulight-TK peptide substrate assessed as remaining enzyme activity at 1 uM after 60 mins relative to control.
Series [20] is filed under the species Danio rerio. Briefly: Toxicity in zebrafish embryo at below 10 uM after 24 hrs. Conditions: in vivo. The format is organism-based. In outline: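 Zebrafish embryos collected and kept in E3 medium at 28 °C. Compound added at 24 hpf, and phenotypes (growth, tail morphology) were compared at 96 hpf against control embryos in 1% DMSO. Lethality was followed over time up to 120 hpf across a concentration series.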

In series [21] the target is Insulin receptor (Homo sapiens) (UniProt P06213). In words: Inhibition of human recombinant InsR using Ulight-Poly GAT[EAY(1:1:1)]n substrate assessed as remaining enzyme activity at 1 uM after 10 mins relative to control.
Series [22] deals with Hepatocyte growth factor receptor (Homo sapiens) (UniProt P08581). Briefly: Inhibition of human recombinant c-Met kinase expressed insect cells using Ulight-CAGAGAIETDKEYYTVKD substrate assessed as remaining enzyme activity at 1 uM after 60 mins relative to control.
Series [23] deals with Vascular endothelial growth factor receptor 2 (Homo sapiens) (UniProt P35968). In words: Inhibition of human recombinant KDR kinase expressed Sf9 cells using Ulight-CAGAGAIETDKEYYTVKD substrate assessed as remaining enzyme activity at 1 uM after 60 mins relative to control.
Series [24] has as its target MAP kinase-activated protein kinase 2 (Homo sapiens) (UniProt P49137). In words: Inhibition of human recombinant MAPKAPK2 expressed Escherichia coli using CREBtide (CKRREILSRRPSYRK) substrate assessed as remaining enzyme activity at 1 uM after 15 mins relative to control.
The target in series [25] is Cyclin-dependent kinase 1/cyclin B1 (Homo sapiens) (UniProt P06493+P14635). In words: Inhibition of human recombinant CDC2/CDK1 (cycB) expressed insect cells using Ulight-CFFKNIVTPRTPPPSQGK-amide substrate assessed as remaining enzyme activity at 1 uM after 15 mins relative to control.
Series [26] has as its target RAC-alpha serine/threonine-protein kinase (Homo sapiens) (UniProt P31749). In words: Inhibition of human recombinant Akt1/PKBalpha expressed insect cells using CKRREILSRRPSYRK substrate assessed as remaining enzyme activity at 1 uM after 60 mins relative to control.
Series [27] concerns the target Ephrin type-A receptor 3 (Homo sapiens) (UniProt P29320). In words: Inhibition of human recombinant EphA3 kinase using Ulight-TK peptide substrate assessed as remaining enzyme activity at 1 uM after 60 mins relative to control.
Series [28] deals with Cyclin-dependent kinase 2 (Homo sapiens) (UniProt P24941). Briefly: Inhibition of human recombinant CDK2 using Ulight-CFFKNIVTPRTPPPSQGK-amide substrate assessed as remaining enzyme activity at 1 uM after 30 mins relative to control.
In series [29] the target is Proto-oncogene tyrosine-protein kinase Src (Homo sapiens) (UniProt P12931). In words: Inhibition of human recombinant Src kinase expressed insect cells using Ulight-Poly GAT[EAY(1:1:1)]n substrate assessed as remaining enzyme activity at 1 uM after 10 mins relative to control.
Series [30] is described as follows: Toxicity in zebrafish embryo assessed as lethality at 30 uM after 120 hrs. The format is organism-based, Danio rerio. To be noted: in vivo, read-out: Activity. In a few lines:
as §2

In series [31] the target is Tyrosine-protein kinase Lck (Homo sapiens) (UniProt P06239). Briefly: Inhibition of human recombinant Lck kinase expressed insect cells using Ulight-Poly GAT[EAY(1:1:1)]n substrate assessed as remaining enzyme activity at 1 uM after 30 mins relative to control.

T1 sequence (Q5S007 whole entry): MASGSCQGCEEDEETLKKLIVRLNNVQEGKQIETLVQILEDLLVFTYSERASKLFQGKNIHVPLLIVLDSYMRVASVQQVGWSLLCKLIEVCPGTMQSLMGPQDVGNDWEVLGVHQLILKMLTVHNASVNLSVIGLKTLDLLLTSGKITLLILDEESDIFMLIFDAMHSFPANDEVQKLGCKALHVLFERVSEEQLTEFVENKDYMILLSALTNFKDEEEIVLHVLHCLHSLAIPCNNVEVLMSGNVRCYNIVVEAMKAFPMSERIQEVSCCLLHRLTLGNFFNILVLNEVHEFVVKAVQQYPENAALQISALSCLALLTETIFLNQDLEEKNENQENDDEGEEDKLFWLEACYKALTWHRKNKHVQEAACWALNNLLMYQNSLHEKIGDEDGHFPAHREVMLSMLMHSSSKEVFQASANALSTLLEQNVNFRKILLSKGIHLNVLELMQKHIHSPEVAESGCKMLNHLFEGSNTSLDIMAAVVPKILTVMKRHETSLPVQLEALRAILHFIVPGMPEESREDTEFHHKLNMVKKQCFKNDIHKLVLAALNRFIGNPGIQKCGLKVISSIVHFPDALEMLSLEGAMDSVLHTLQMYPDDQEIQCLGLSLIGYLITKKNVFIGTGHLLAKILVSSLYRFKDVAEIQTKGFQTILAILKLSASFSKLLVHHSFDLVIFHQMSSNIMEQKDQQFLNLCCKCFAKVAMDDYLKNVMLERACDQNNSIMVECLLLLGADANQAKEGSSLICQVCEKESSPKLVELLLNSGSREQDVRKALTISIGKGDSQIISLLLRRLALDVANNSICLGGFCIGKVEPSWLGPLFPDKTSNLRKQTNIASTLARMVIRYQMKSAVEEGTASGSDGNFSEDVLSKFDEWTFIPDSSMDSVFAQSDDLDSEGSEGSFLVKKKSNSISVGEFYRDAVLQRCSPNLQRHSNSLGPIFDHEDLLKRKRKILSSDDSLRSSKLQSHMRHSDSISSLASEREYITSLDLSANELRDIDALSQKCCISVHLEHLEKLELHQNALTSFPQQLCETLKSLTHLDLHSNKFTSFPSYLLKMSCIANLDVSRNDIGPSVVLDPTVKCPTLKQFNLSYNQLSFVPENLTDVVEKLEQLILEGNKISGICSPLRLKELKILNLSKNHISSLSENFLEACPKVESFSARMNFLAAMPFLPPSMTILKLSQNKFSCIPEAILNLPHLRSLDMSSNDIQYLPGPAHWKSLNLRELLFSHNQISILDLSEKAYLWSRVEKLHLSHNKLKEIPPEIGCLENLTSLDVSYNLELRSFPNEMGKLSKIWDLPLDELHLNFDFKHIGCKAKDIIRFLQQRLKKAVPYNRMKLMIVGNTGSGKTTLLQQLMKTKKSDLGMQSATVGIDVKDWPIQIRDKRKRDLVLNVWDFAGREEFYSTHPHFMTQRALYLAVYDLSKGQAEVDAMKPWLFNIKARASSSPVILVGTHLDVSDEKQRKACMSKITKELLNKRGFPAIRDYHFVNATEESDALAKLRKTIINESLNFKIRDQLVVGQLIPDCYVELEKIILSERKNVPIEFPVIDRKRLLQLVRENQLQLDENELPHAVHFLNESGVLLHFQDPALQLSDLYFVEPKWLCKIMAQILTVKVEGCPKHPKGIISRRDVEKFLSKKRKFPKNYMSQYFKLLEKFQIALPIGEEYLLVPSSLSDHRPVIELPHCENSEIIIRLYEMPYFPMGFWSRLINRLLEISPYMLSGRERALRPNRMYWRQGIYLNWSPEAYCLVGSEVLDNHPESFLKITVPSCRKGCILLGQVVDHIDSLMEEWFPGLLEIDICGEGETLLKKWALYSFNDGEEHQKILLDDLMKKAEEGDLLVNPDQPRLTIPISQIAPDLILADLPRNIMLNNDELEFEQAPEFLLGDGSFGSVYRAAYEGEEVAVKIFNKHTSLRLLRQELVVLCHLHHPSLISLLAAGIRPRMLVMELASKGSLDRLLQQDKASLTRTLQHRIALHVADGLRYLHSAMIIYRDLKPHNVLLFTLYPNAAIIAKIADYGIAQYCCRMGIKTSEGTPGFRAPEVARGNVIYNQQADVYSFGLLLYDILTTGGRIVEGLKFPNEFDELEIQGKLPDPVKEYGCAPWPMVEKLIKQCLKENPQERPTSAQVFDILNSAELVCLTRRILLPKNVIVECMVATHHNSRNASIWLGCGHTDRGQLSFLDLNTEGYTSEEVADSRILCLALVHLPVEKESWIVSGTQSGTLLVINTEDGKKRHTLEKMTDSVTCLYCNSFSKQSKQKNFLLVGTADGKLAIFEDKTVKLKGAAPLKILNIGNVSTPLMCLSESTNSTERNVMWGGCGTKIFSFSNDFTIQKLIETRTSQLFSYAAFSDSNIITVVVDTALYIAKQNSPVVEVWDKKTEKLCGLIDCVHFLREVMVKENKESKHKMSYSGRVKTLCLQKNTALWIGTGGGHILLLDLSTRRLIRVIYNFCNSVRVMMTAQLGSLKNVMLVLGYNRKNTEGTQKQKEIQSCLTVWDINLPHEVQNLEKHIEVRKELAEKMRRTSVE
Sequence of Cyclin-dependent kinase 1/cyclin B1 (Homo sapiens) (P06493 whole entry, looked up): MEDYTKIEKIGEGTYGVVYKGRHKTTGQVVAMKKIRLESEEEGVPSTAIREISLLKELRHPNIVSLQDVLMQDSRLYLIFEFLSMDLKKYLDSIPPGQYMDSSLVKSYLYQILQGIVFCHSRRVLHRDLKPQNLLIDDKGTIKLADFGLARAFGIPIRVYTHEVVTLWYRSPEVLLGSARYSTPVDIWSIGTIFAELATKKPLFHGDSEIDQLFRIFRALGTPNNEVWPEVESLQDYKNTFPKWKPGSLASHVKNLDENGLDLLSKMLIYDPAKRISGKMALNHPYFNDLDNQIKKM
Sequence of Cyclin-dependent kinase 1/cyclin B1 (Homo sapiens) (P14635 whole entry, looked up): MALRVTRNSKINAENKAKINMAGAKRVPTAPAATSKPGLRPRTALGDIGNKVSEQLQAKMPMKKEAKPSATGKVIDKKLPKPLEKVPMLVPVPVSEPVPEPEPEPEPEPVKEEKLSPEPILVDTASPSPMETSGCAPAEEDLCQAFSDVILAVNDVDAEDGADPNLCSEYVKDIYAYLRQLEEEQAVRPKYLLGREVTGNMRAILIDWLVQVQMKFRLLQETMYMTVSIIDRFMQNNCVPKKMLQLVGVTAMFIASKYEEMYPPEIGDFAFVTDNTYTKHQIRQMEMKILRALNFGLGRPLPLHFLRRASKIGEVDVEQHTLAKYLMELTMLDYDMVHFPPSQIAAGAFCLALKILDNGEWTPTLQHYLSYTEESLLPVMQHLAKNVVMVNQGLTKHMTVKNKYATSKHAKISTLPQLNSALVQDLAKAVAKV
Sequence of Proto-oncogene tyrosine-protein kinase Src (Homo sapiens) (P12931 2-536 limits assumed): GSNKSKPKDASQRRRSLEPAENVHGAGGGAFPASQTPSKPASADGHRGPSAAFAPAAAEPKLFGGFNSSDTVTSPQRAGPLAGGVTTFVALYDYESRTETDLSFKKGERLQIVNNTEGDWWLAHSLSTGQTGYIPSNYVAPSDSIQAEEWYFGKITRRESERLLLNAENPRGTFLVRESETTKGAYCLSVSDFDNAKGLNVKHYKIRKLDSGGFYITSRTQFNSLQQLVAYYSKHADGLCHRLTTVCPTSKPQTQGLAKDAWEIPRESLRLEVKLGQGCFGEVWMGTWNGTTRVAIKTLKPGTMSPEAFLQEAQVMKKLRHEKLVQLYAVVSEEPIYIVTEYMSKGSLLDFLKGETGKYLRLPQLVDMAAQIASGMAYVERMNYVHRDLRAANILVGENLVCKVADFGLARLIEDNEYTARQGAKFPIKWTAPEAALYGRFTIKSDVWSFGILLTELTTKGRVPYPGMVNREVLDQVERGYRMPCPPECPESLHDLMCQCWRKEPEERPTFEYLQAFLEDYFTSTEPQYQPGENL
Sequence of MAP kinase-activated protein kinase 2 (Homo sapiens) (P49137 whole entry, looked up): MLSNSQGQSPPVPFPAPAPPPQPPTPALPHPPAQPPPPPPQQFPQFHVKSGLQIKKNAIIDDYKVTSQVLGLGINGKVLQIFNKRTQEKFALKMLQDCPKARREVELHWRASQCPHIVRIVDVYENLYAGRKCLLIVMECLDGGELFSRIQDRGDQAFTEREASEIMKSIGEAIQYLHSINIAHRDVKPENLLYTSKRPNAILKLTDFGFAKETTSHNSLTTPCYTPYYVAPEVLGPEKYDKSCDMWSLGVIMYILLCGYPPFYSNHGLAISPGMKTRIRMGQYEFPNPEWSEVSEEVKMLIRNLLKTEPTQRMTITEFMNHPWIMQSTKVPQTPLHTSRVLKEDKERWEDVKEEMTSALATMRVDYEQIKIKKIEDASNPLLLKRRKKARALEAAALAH
Sequence of Serine/threonine-protein kinase PLK1 (Homo sapiens) (P53350 whole entry): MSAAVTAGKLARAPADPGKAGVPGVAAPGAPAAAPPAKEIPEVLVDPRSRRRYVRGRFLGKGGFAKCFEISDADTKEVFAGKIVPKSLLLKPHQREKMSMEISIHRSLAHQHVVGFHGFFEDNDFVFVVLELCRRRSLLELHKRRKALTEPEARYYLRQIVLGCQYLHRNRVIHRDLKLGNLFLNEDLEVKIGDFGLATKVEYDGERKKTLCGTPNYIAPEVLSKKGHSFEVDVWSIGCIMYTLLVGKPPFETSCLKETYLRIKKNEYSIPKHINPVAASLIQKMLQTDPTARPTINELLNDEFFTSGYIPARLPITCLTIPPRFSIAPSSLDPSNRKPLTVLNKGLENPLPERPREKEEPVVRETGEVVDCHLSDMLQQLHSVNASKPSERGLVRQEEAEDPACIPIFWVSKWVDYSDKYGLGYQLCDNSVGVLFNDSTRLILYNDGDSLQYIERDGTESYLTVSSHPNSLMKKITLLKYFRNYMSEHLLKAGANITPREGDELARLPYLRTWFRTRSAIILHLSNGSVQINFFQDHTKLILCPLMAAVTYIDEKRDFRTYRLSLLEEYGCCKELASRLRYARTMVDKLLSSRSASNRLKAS

As for `COc1cc(C(=O)N2CCC(N3CCN(C)CC3)CC2)ccc1Nc1ncc2c(n1)N(C)c1ccccc1C(=O)N2C`, the results for the Activity in series [1] and in [2] were 13% and 5%, respectively.
For `COc1cc(/C=C2/C(=O)Nc3ccc(Cl)cc32)ccc1N1CCOCC1`, in that order: 22% and 33%.
For `O=C1Nc2ccc(Cl)cc2/C1=C\c1ccc(O)cc1`, the Activity in series [1] amounted to 12%; in [2], 8%. Moreover, the IC50 (in general, the midpoint of a concentration-inhibition curve) in series [3] stood at 12 µM.
Take `COc1cc(/C=C2/C(=O)Nc3ccc(Cl)cc32)ccc1OCCN(C)C`: the Activity is 26% in series [1] and 24% in [2].
In the case of `COc1cc(/C=C2/C(=O)Nc3ccc(Cl)cc32)ccc1OCCN1CCOCC1`, the values for the Activity in series [1] and in series [2] were 8% and 9%, respectively. The IC50 in [3] amounted to 0.163 µM.
As to `O=C1Nc2ccc(Cl)cc2/C1=C\c1ccc(O)c(Br)c1`, the Activity result in the series filed under Danio rerio [4] is “Toxic”. The mortality at 24 h, up to 30 µM in series [5] was above 80%. Also, the inhibition – broadly, the change of the read-out against control, counted positive when it falls – in [6] stood at 19%.
Consider `COc1ccc2c(c1)/C(=C\c1cc(Br)c(O)c(Br)c1)C(=O)N2`, for which the IC50 in series [3] was 0.031 µM.
For the molecule `CN(C)CCOc1ccc(/C=C2/C(=O)Nc3ccc(Cl)cc32)cc1`, the Activity in series [1] worked out at 22%; in series [2] it was 3%. Also, the IC50 in [3] came out at 0.466 µM.
Taken in the same sequence, the figures for `O=C1Nc2ccc(Cl)cc2/C1=C\c1ccccc1` were 27%, 16% and 10 µM.
For `O=C1Nc2ccc(Cl)cc2/C1=C\c1ccc(OCCN2CCOCC2)cc1`, in that order: 37%, 15% and 0.205 µM.
With `COc1c(C)cc(/C=C2/C(=O)Nc3ccc(Cl)cc32)cc1C`, in series [3], the IC50 was determined as 1.5 µM.
As to `COc1cc(OCCN(C)C)ccc1/C=C1/C(=O)Nc2ccc(Cl)cc21`, the Activity was determined as 62% in series [1] and 29% in series [2].
Turning to `O=C1Nc2ccc(Cl)cc2/C1=C/c1cc(Br)c(O)c(Br)c1`, the Activity worked out at 92% in series [7]; 85% in series [8]; 91% in [9]; 89% in series [10]; 83% in [11]; 87% in series [12]. Moreover, the Activity in [13] is 90%; in series [14], 80%; in [15], 100%; in series [16], 99%; in series [17], 103%; in [18], 81%. The Activity is 77% in series [19]; “Non-toxic” in the series filed under Danio rerio [20]; 104% in series [21]; 69% in series [22]; 97% in series [23]; 83% in series [24]. The Activity in series [25] is 90%; in [26], 87%; in [27], 101%; in series [28], 95%; in series [29], 101%; in series [31] it was 102%. Also, the mortality at 120 h, 30 µM in series [30] came to 40%.
`CN[C@@H]1C[C@H]2O[C@@](C)([C@@H]1OC)n1c3ccccc3c3c4c(c5c6ccccc6n2c5c31)C(=O)NC4`: the Activity in series [1] worked out at 5%; in series [2], 2%.
